The sample as a whole holds a higher share of hits than the screen did.
INS promoter act = activators of insulin promoter-driven GFP, primary screen, imaging, TRM-6 cells (human fetal islet line), eGFP reporter, cell count; plate-scaled: unstimulated 0, stimulated control 100; activation, % at 2 µM; 130,000 compounds, 0.81% hits;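 active means activation at 2 µM above a set limit, confirmed on inspection of the cell images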;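 further: share of cells whose green reporter signal exceeds an intensity cutoff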
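test system = TRM-6 insulin promoter–eGFP reporter cells | benchmarks = stimulated versus unstimulated wells as plate controls | read-out basis = percent cells above green-intensity threshold, converted to percent activation versus plate controls | detection = fixed-cell fluorescence microscopy, eGFP plus Hoechst | incubation = tamoxifen pre-incubation 15 h overnight, then compound exposure 48 h at 37 °C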
Hits are given with their value; . = inactive; [ ] = dose if it differs, or a comment.

SMILES | INS promoter act
N#C/C(=C\C1=C(N2CCOCC2)C(=C\c2ccc(Cl)cc2)/CC1)C(=O)Nc1ccccc1F | 614.3[fluoresces]
CCOc1ccc(CN2C(=O)c3ccccc3C2C(=O)NCc2cccnc2)cc1 (stereo unspecified) | .
Cc1cccc(S(=O)(=O)Nc2ccc(C)c3c2OC(C)(C)C3)c1 | .
O=c1oc2cc(O)ccc2cc1-c1nc2c(s1)CCc1ccccc1-2 | 733.3
N#CC1=C(N)OC2=C(C(=O)CCC2)C1c1ccc(OC(=O)N2CCOCC2)cc1 (stereo unspecified) | .
Cc1ccc2[nH]ccc(=O)c2c1 | .
COc1ccccc1NC(=O)CSc1nc2ccccc2cc1Cc1ccccc1 | .
COc1ccc(OC(C)C(=O)Nc2cccc(OC)c2)cc1 (stereo unspecified) | .
CCOC(=O)N1CCN(S(=O)(=O)c2ccc(OCC(=O)OC)c(Cl)c2)CC1 | .
N#Cc1c(N)nc2c(c1-c1ccncc1)CCCCCC2 | 450
O=C(Oc1cc(-c2ccccc2)no1)c1cccc(C(F)(F)F)c1 | .
CC1(C)CC(=O)C2=C(C1)N(Cc1ccccc1)C(=O)C2(NC(=O)C(C)(C)C)C(F)(F)F (stereo unspecified) | .
COc1ccccc1/C=C1\CCCC2=C1Nc1nnnn1C2c1ccccc1OC (stereo unspecified) | .
O=C(O)c1ccc(CS(=O)c2cccc(C(F)(F)F)c2)o1 (stereo unspecified) | .
Cc1nnc(NC(=O)c2cccc(S(=O)(=O)N3CCOCC3)c2)s1 | .
COc1ccc(COCCN2CCN(S(=O)(=O)c3ccc(C)cc3)CCC2=O)cc1 | .
CCN(CCNC(=O)C1CCC(=O)N1Cc1ccc(C)cc1)c1ccccc1 (stereo unspecified) | .
CC(C(=O)NC1=NCCS1)N1C(=O)C2CC=CCC2C1=O (stereo unspecified) | 121.4
CC(C)(C)NC(=O)CCN1CCOCC1 | .
COc1cc2c(cc1NC(=O)Nc1ccccc1)oc1ccccc12 | .
Cc1ccc(C)c(C(=O)Cn2ncc(Cl)c(Cl)c2=O)c1 | .
O=C(Nc1ccc(F)c(F)c1)c1ccco1 | .
Cc1ccc(N2CCN(CCCCN3C(=O)C4CCCN4C3=O)CC2)cc1 (stereo unspecified) | .
N#C/C(=C\C1=C(N2CCOCC2)C(=C/c2cccc([N+](=O)[O-])c2)/CC1)C(=O)Nc1ccccc1F | 614.3
COC(=O)c1ccc2nc(C(F)(F)F)[nH]c2c1 | .
SMILES | INS promoter act
O=C(NCCCn1ccnc1)C(=O)NCC1OCCCN1S(=O)(=O)c1ccccc1 (stereo unspecified) | .
O=C(CN(Cc1cccs1)C(=O)CSc1nnc(COc2ccccc2)o1)NC1CCCCC1 | .
COC(=O)c1cccc2c1-c1ccccc1/C2=N/O | .
Cc1ccc(NC(=O)N2N=C(c3ccc(F)cc3)CC2c2ccc(F)cc2)cc1 (stereo unspecified) | .
COc1ccc(N/N=C(C)/C(=N/O)C(=O)Nc2ccccc2)cc1 | .
COc1ccc(-c2c(C)n([O-])c3c([n+]2=O)CCCC3)cc1OC | .
Fc1ccc(-c2nc3nc4ccccc4nc3n2Cc2ccco2)cc1 | .
Cc1nn(-c2ccccc2)c2c1C1(C(=O)N(C)c3ccccc31)C(C#N)=C(N)O2 (stereo unspecified) | .
O=C1/C(=C\c2ccco2)SC(=S)N1Cc1ccccc1 | 150.0
COc1ccc(Cc2nnc3c4cnn(C)c4ncn23)cc1 | .
CCOc1cc(/C=C(/C#N)c2ccc(F)cc2)ccc1OCc1ccc(C(=O)O)o1 | .
N/C(=N\OC(=O)CCCOc1ccccc1)c1ccncc1 | .
COC(=O)[C@@]1(Cc2ccc(OC)cc2)[C@H]2c3cc(C(=O)N4CCCC4)n(CCn4cc([N+](=O)[O-])nc4C)c3C[C@H]2CN1C(=O)c1ccccc1 | .
COc1ccc(-c2[nH]nc3c2C(c2ccc(OC(=O)N4CCOCC4)cc2)C(C#N)=C(N)O3)cc1 (stereo unspecified) | .
COc1ccc(Cl)cc1-c1nc(SCC(=O)NC(C)C(C)C)n[nH]1 (stereo unspecified) | .
Cc1cc(C)c2c(c1)/C(=N/NC(=S)Nc1ccc(F)cc1)CCC2 | .
COc1ccc2c(-c3ccccc3)cc(SCC(=O)NC(N)=O)nc2c1 | .
O=C1C(C2=C(O)c3ccccc3C2=O)=Nc2ccccc21 | 440.0
O=C(N/N=C/C=C/c1ccco1)/C(=C/c1ccccc1)NC(=O)c1ccccc1 | .
COc1ccccc1NC(=O)CCc1nc(-c2ccccc2F)no1 | 305.3
CCN1/C(=C/c2ccc3cc(C)ccc3[n+]2CC)Sc2cc(C)ccc21 | 614.3
CC(/C=C/c1ccccc1)=N\NC(=O)CNC(=O)c1ccccc1Cl | .
COC(=O)C1=C(C)N(CCCC(=O)O)C(=O)NC1c1cccs1 (stereo unspecified) | 295
CCn1cnc2sc(C)c(C)c2c1=O | .
CCC(CC)C(=O)c1c[nH]c(C(=O)NCc2ccncc2)c1 | .
O=C(Nc1cccc(Cl)c1)c1ccc(-n2cncn2)c([N+](=O)[O-])c1 | .
Cn1cnnc1SCCn1c(N2CCCCC2)nc2c1c(=O)[nH]c(=O)n2C | .
COc1ccc(OC)c(S(=O)(=O)Nc2ccc(O)c3ccccc23)c1 | 450.0
